Assays:
IL1B = type: cell-based, human; settings: FLS co-treated with 0.5 ng/mL IL1β, 24 hours; TCDD 10 nM
In short: (§1)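 Primary human fibroblast-like synoviocytes from healthy donors, kept and treated in Synoviocyte Growth Medium. […] RNA was isolated and transcripts quantified by real-time qPCR relative to ACTB, normalised to TCDD (10 nM) and vehicle. Mean ± SEM; one-way ANOVA.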

EREG = type: cell-based, human; settings: FLS co-treated with 0.5 ng/mL IL1β, 24 hours; TCDD 10 nM
In short: as §1

human AHR = target: T1, human AHR (Homo sapiens, UniProt P35869); test: Human AHR-dependent luciferase reporter assay; type: cell-based; settings: HepG2 40/6 luciferase reporter, 4 hours, normalized to 10 nM TCDD and VEH
T1 sequence (P35869 11-848): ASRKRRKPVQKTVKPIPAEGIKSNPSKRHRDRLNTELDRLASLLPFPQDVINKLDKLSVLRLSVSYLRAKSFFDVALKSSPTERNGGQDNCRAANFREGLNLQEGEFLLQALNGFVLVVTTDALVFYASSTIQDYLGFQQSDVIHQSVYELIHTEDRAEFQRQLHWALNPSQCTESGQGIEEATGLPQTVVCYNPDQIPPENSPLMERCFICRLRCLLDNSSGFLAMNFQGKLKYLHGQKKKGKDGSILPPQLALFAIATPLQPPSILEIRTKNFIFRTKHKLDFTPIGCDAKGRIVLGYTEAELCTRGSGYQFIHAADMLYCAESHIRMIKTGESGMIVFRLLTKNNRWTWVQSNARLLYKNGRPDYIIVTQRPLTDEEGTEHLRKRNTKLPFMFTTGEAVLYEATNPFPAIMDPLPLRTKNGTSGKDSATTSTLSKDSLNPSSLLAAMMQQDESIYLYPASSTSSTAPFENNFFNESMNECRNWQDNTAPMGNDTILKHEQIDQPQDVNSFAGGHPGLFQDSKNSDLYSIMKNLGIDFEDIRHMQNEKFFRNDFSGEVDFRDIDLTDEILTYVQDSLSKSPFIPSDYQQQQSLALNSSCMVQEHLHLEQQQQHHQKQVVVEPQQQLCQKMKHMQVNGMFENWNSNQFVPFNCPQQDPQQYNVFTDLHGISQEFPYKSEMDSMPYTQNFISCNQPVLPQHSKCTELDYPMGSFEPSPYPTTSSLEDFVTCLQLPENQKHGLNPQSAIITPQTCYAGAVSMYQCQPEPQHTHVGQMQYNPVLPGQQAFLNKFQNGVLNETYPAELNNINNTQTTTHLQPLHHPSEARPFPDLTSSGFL

mouse AHR = test: Mouse AHR-dependent luciferase reporter assay; type: cell-based; settings: Hepa 1.1 cells, 4 hours, mean concentrations measured in mouse sera
In short: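 Hepa 1.1 cells were grown in αMEM with 8% FBS and 1% penicillin-streptomycin, then seeded 24 h before treatment. […] Lysate luciferase was read by luminometer and compared with vehicle; one-way ANOVA.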

AHR target gene, CYP1A1 = test: CYP1A1 induction in Caco2 cells; type: cell-based, human; settings: 4 hours, mean serum concentrations

SMILES | EC25 (human AHR) [µM] | also measured
Clc1cc2c(cc1Cl)Oc1cc(Cl)c(Cl)cc1O2 [TCDD, 2,3,7,8-tetrachlorodibenzo-p-dioxin] | – | induction in IL1B expression (IL1B): 192 fold; induction in EREG expression (EREG): 27 fold
O=C(O)c1cc(=O)c2ccccc2[nH]1 [Kynurenic acid, kynurenic acid] | 0.0408 | –
Nc1ccccc1C(=O)CC(N)C(=O)O (centres unmarked) [Kynurenine, kynurenine] | 1.76 | induction of luciferase activity relative to the vehicle treatment (mouse AHR): ~ 6 fold; AHR activity (CYP1A1 transcripts by qPCR) versus vehicle (AHR target gene, CYP1A1): significantly different from the vehicle treatment
O=C(O)CCc1c[nH]c2ccccc12 [Indole-3-propionic acid, indole-3-propionic acid] | 19.2 | –
O=C(O)C(O)Cc1c[nH]c2ccccc12 (centres unmarked) [Indole-3-lactic acid, indole-3-lactic acid] | 25.9 | –
